Data set [1] deals with Nucleic Acid. In words: Binding affinity to Aequorea victoria GFP mRNA in insect cell extract assessed as inhibition of mRNA translation at 4.8 mM irradiated with 310 nm monochromatic light for 2 mins measured after 10 hrs by fluorescence assay. Format: nucleic-acid assay. In outline: (§1)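 Capped GFP mRNA made by in vitro T7 transcription (37 °C, 4 h; poly(A)30 template), DNase-digested and purified, then translated in insect cell extract. Before translation the mixture was irradiated at room temperature for 2 min at 410 nm (cis to trans) or 310 nm (trans to cis). GFP read by fluorescence.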

Data set [2] has as its system Nucleic Acid. As to the kind of experiment: Binding affinity to Aequorea victoria GFP mRNA in insect cell extract assessed as increase in mRNA translation at 4.8 mM irradiated with 310 nm monochromatic light for 2 mins measured up to 60 mins by time course fluorescence assay. Format: nucleic-acid assay. In outline: (§2)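 GFP mRNA capped at the 5' end during in vitro T7 transcription (37 °C, 4 h; PCR template carrying a 30-base poly(A) tail), then DNase-treated and purified. Translated in insect cell extract. Sample irradiated 2 min at 310 nm at 0 and 130 min and 2 min at 410 nm at 60 min. GFP fluorescence (ex 480 nm, em 509 nm) recorded over time, with normal-capped mRNA run alongside.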

A short description of data set [3]: Thermal stability of the compound assessed as compound isomerization at 80 degC after 20 hrs. The class given is physicochemical. The procedure, abridged: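 Cis and trans isomers held at 80 °C for 20 h and checked for thermal isomerization. Isomers were generated with a 300 W xenon lamp at 25 °C, 2 cm from the source: 410 nm (103 mW/cm2) or 310 nm (81 mW/cm2), 2 min each. Isomer content measured by HPLC peak area.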

Data set [4] relates to Nucleic Acid. As to the kind of experiment: Binding affinity to Aequorea victoria GFP mRNA in insect cell extract assessed as increase in mRNA translation at 4.8 mM irradiated with 310 nm monochromatic light for 2 mins measured after 130 mins by time course fluorescence assay. Format: nucleic-acid assay. The procedure, abridged:
as §2

The test system of data set [5] is Nucleic Acid. As to the kind of experiment: Binding affinity to Aequorea victoria GFP mRNA in insect cell extract assessed as inhibition of mRNA translation at 4.8 mM irradiated with 410 nm monochromatic light for 2 mins measured after 10 hrs by fluorescence assay. Format: nucleic-acid assay. The procedure, abridged:
as §1

Data set [6] deals with Nucleic Acid. As to the kind of experiment: Binding affinity to Aequorea victoria GFP mRNA in insect cell extract assessed as mRNA translational efficiency at 4.8 mM irradiated with 410 nm monochromatic light for 2 mins measured after 10 hrs by fluorescence assay. Format: nucleic-acid assay. In outline: as §1
Data set [7] has as its system Nucleic Acid. As to the kind of experiment: Binding affinity to Aequorea victoria GFP mRNA in insect cell extract assessed as mRNA translational efficiency at 4.8 mM irradiated with 410 nm monochromatic light for 2 mins measured after 10 hrs by fluorescence assay relative to normal-capped mRNA. The class given is nucleic-acid assay. In outline: as §1

Each structure is given as a SMILES string. The source made the active and inactive calls. The rule behind the calls is not given here.

As to `CCN(CC)CC.CCN(CC)CC.C[n+]1c(/C=C/c2ccc3ccccc3c2)n([C@@H]2O[C@H](COP(=O)([O-])OP(=O)(O)OP(=O)(O)OC[C@H]3O[C@@H](n4cnc5c(=O)[nH]c(N)nc54)[C@H](O)[C@@H]3O)[C@@H](O)[C@H]2O)c2nc(N)[nH]c(=O)c21`, the inhibition result in data set [1] is “Active”. Moreover, the outcome in data set [2] and in data set [4] was inactive. Besides, the Stability result in data set [3] is recorded as “Stable”.

Take `CCN(CC)CC.CCN(CC)CC.C[n+]1c(/C=C\c2ccc3c(c2)Cc2ccccc2-3)n([C@@H]2O[C@H](COP(=O)(O)OP(=O)(O)OP(=O)([O-])OC[C@H]3O[C@@H](n4cnc5c(=O)[nH]c(N)nc54)[C@H](O)[C@@H]3O)[C@@H](O)[C@H]2O)c2nc(N)[nH]c(=O)c21`: the Stability result in data set [3] is on record as “Stable”. Moreover, the inhibition entry in data set [5] is “Active”.

Turning to `CCN(CC)CC.CCN(CC)CC.C[n+]1c(/C=C/c2ccc3c(c2)Cc2ccccc2-3)n([C@@H]2O[C@H](COP(=O)([O-])OP(=O)(O)OP(=O)(O)OC[C@H]3O[C@@H](n4cnc5c(=O)[nH]c(N)nc54)[C@H](O)[C@@H]3O)[C@@H](O)[C@H]2O)c2nc(N)[nH]c(=O)c21`, in data set [1], the inhibition result is “Active”. In addition, the Stability result in data set [3] is reported as “Stable”.

Regarding `CCN(CC)CC.CCN(CC)CC.C[n+]1c(/C=C\c2ccc3ccccc3c2)n([C@@H]2O[C@H](COP(=O)(O)OP(=O)(O)OP(=O)([O-])OC[C@H]3O[C@@H](n4cnc5c(=O)[nH]c(N)nc54)[C@H](O)[C@@H]3O)[C@@H](O)[C@H]2O)c2nc(N)[nH]c(=O)c21`, the Stability entry in data set [3] is “Stable”. In addition, the outcome in data set [6] was Active.

Regarding `CCN(CC)CC.CCN(CC)CC.C[n+]1c(/C=C/c2ccccc2)n([C@@H]2O[C@H](COP(=O)([O-])OP(=O)(O)OP(=O)(O)OC[C@H]3O[C@@H](n4cnc5c(=O)[nH]c(N)nc54)[C@H](O)[C@@H]3O)[C@@H](O)[C@H]2O)c2nc(N)[nH]c(=O)c21`, the Stability result in data set [3] was “Stable”.

For `CCN(CC)CC.CCN(CC)CC.C[n+]1c(/C=C\c2ccccc2)n([C@@H]2O[C@H](COP(=O)([O-])OP(=O)(O)OP(=O)(O)OC[C@H]3O[C@@H](n4cnc5c(=O)[nH]c(N)nc54)[C@H](O)[C@@H]3O)[C@@H](O)[C@H]2O)c2nc(N)[nH]c(=O)c21`, the Stability entry in data set [3] is recorded as “Stable”. Moreover, the fold change (FC) in data set [7] amounted to 2.2.

For the origin of these results see ChEMBL document CHEMBL2146423, “Photoresponsive 5'-cap for the reversible photoregulation of gene expression” (Bioorg Med Chem Lett, 2011).
